{"source": "paper PMC10104512", "about": "(Proceedings of the National Academy of Sciences of the …, 2023)", "key": {"[1]": {"system": "VIE (5 strains), ATCC® MP-1™ panel", "assay": "MIC, extended VIE panel", "format": "cell-based, Enterococci", "details": "range over 5 strains, broth microdilution, 37 °C, 20 h"}, "HEK293 cells": {"system": "HEK293 cells", "assay": "MTT viability assay, HEK293", "format": "cell-based, human", "details": "500 μg/mL, 48 h, relative to 1% (v/v) DMSO vehicle control; n = 3", "procedure,_shortened": "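HEK293 cells were kept in DMEM with 10% (v/v) FBS, 1% (v/v) penicillin/streptomycin and 4.5 g/L glucose at 37 °C, 5% CO2, passaged tri-weekly. MTT viability was measured after test compound at 500 μg/mL and normalized to 1% (v/v) DMSO vehicle. The positive control was the cytotoxic peptide NaD1 at 50 μM. Three technical replicates were run, with unpaired two-tailed Student's t tests.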"}, "acetyl-Lys-D-Ala-D-Lac": {"molecular_target": "acetyl-Lys-D-Ala-D-Lac", "assay": "Microscale thermophoresis binding, D-Ala-D-Lac tripeptide", "details": "MST, fluorescently labeled tripeptide, 25 °C; N = 3, ±S.D.; n.b.: no binding", "procedure,_shortened": "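The tripeptide was labelled with an amine-reactive red NHS dye and mixed 1:1 with aqueous test compound (final 200 μM to 6.1 nM). Mixtures were incubated 5 min at 25 °C and read at 25 °C with 20% LED and 20% IR laser power (30 s on, 5 s off). The thermophoresis + T-jump signal from three independent runs was fitted to a single-site binding model.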"}, "MurJ": {"system": "MurJ", "assay": "Native mass spectrometry, direct binding to MurJ", "details": "3 µM compound added to MurJ", "procedure,_shortened": "(§1)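 Purified MurJ was buffer-exchanged into 200 mM ammonium acetate pH 8.0 with 2× critical micelle concentration LDAO and infused via gold-coated capillaries. Settings were capillary 1.1 kV, m/z 1,000–20,000, S-lens RF 100%, HCD 200 V, trapping gas 7.5, 200 °C, resolution 12,500, noise level 3, and no in-source dissociation.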"}, "MurJ:lipid II complex": {"system": "MurJ:lipid II complex", "assay": "Native mass spectrometry, MurJ:lipid II complex", "format": "binding", "details": "5 µM MurJ with 3 µM lipid II, then 7 µM compound", "procedure,_shortened": "as §1"}, "[2]": {"system": "peptidoglycan precursors D-Ala-D-Lac", "details": "remodeling of peptidoglycan precursors from D-Ala-D-Ala to D-Ala-D-Lac; cited from earlier work"}}}
{"compound": "CN[C@H](CC(C)C)C(=O)N[C@H]1C(=O)N[C@@H](CC(N)=O)C(=O)N[C@H]2C(=O)N[C@H]3C(=O)N[C@H](C(=O)N[C@H](C(=O)O)c4cc(O)cc(O)c4-c4cc3ccc4O)[C@H](O)c3ccc(c(Cl)c3)Oc3cc2cc(c3O[C@@H]2O[C@H](CO)[C@@H](O)[C@H](O)[C@H]2O[C@H]2C[C@](C)(N)[C@H](O)[C@H](C)O2)Oc2ccc(cc2Cl)[C@H]1O", "note": "[Vancomycin]", "values": [{"measurement": "MIC, VIE (5 strains)", "setting": "[1]", "result": "8 to 16", "unit": "µg/mL"}, {"measurement": "Viability of HEK293 cells (MTT)", "setting": "HEK293 cells", "result": "significant decrease in the viability"}, {"measurement": "KD, acetyl-Lys-D-Ala-D-Lac", "setting": "acetyl-Lys-D-Ala-D-Lac", "result": "no binding was observed"}, {"measurement": "Direct binding to MurJ (native mass spectra)", "setting": "MurJ", "result": "no binding was observed"}, {"measurement": "Ternary complex formation with MurJ:lipid II (native mass spectra)", "setting": "MurJ:lipid II complex", "result": "expected ternary complex was formed"}, {"measurement": "Reduction of vancomycin binding and antimicrobial activity", "setting": "[2]", "result": "1,000 fold"}]}
